Source: ChEMBL document CHEMBL1828627, “High-throughput-screening-based identification and structure-activity relationship characterization defined (S)-2-(1-aminoisobutyl)-1-(3-chlorobenzyl)benzimidazole as a highly antimycotic agent nontoxic to cell lines” (J Med Chem, 2011)
Values after ≈ are worked out from the molar mass of the structure shown. Active and inactive are the calls of the source.

Tests used:
[1] = test system: Pichia kudriavzevii; assay: Antifungal activity against Issatchenkia orientalis ATCC 6258 by broth dilution method; type: functional
Summary of the method: (§1)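 MICs by broth microdilution following CLSI M27-A3 for yeasts, with fluconazole as the reference antifungal. Panel covered type strains and clinical isolates of Candida spp. (21 strains). Reference control strains: C. albicans DSMZ 11949, C. glabrata ATCC 90030, C. parapsilosis 22019 and 90018, Issatchenkia orientalis ATCC 6258. MIC in μg/mL; averages given as geometric means.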

[2] = test system: Candida parapsilosis; assay: Antifungal activity against Candida parapsilosis 22019 by broth dilution method; type: functional; conditions: Lodderomyces parapsilosis; summary of the method: as §1
[3] = test system: Candida albicans; assay: Antifungal activity against Candida albicans AN 562 by broth dilution method; type: functional; summary of the method: as §1
[4] = test system: Candida parapsilosis; assay: Antifungal activity against Candida parapsilosis 90018 by broth dilution method; type: functional; conditions: Lodderomyces parapsilosis; summary of the method: as §1
[5] = test system: Candida albicans; assay: Antifungal activity against Candida albicans DSMZ 11949 by broth dilution method; type: functional; summary of the method: as §1
[6] = test system: Nakaseomyces glabratus; assay: Antifungal activity against Candida glabrata ATCC 90030 by broth dilution method; type: functional; summary of the method: as §1
[7] = test system: Candida albicans; assay: Antifungal activity against Candida albicans Jg 32570 by broth dilution method; type: functional; summary of the method: as §1
[8] = test system: Nakaseomyces glabratus; assay: Antifungal activity against Candida glabrata AN 8626 by broth dilution method; type: functional; summary of the method: as §1
[9] = test system: Candida albicans; assay: Antifungal activity against Candida albicans AN 1994 by broth dilution method; type: functional; summary of the method: as §1
[10] = test system: Candida albicans; assay: Antifungal activity against Candida albicans SCS 71865 L by broth dilution method; type: functional; summary of the method: as §1
[11] = Selectivity index of CC50 for human HeLa cells to IC50 for Candida albicans SC5314 infected in HeLa cells
Summary of the method: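 Selectivity index calculated as CC50/IC50. CC50 is the half-maximal cytotoxic concentration in HeLa cells; IC50 is the half-maximal antimycotic concentration in the C. albicans–infected HeLa assay. Both come from 5-day fluorescein diacetate viability readouts.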

[12] = test system: Candida albicans; assay: Antifungal activity against Candida albicans SC5314 infected in HeLa cells at 20 uM after 5 days by fluorescein diacetate assay; type: functional, organism-based
Summary of the method: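 Primary HTS: HeLa cells co-incubated with C. albicans plus a single compound at ~20 μM for 5 days. Viability checked microscopically at 18 h and quantified at day 5 by fluorescein diacetate fluorescence. Wells also scanned visually for yeast growth. Hit criterion: >40% signal relative to the uninfected untreated HeLa (~100%) and infected untreated HeLa (~0%) controls.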

[13] = test system: Candida albicans; assay: Antifungal activity against Candida albicans SC5314 infected in HeLa cells after 5 days by fluorescein diacetate assay; type: functional, organism-based; conditions: Candida albicans, SC5314, HeLa, 120 h; read-out: IC50
Summary of the method: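 HeLa cells co-incubated with C. albicans and compound for 5 days. Dose–response from resynthesized compounds. Host-cell viability checked microscopically at 18 h, then quantified at day 5 by fluorescein diacetate conversion to a fluorophore by live cells. Wells also inspected visually for yeast growth. Controls: untreated uninfected HeLa (~100%) and untreated infected HeLa (~0%). IC50 derived from infected cells; CC50 as half-maximal cytotoxic concentration.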

[14] = test system: Candida albicans; assay: Antifungal activity against Candida albicans MY 2902/2008 by broth dilution method; type: functional; summary of the method: as §1
[15] = test system: Candida albicans; assay: Antifungal activity against Candida albicans VB 1723 by broth dilution method; type: functional; summary of the method: as §1
[16] = Cytotoxicity against human HeLa cells assessed as cell viability after 5 days by fluorescein diacetate assay; type: cell-based
[17] = test system: Candida parapsilosis; assay: Antifungal activity against Candida parapsilosis AN 5485 by broth dilution method; type: functional; conditions: Lodderomyces parapsilosis; summary of the method: as §1
[18] = test system: Candida tropicalis; assay: Antifungal activity against Candida tropicalis AN 1946 by broth dilution method; type: functional; summary of the method: as §1
[19] = test system: Candida albicans; assay: Antifungal activity against Candida albicans CA20 by broth dilution method; type: functional; summary of the method: as §1
[20] = test system: Nakaseomyces glabratus; assay: Antifungal activity against Candida glabrata CG 7 by broth dilution method; type: functional; summary of the method: as §1
[21] = test system: Candida albicans; assay: Antifungal activity against Candida albicans AM2001/2007 by broth dilution method; type: functional; summary of the method: as §1
[22] = test system: Candida albicans; assay: Antifungal activity against Candida albicans CA21 by broth dilution method; type: functional; summary of the method: as §1
[23] = test system: Candida albicans; assay: Antifungal activity against Candida albicans AN 3156 by broth dilution method; type: functional; summary of the method: as §1
[24] = test system: Candida albicans; assay: Antifungal activity against Candida albicans AN 1699 by broth dilution method; type: functional; summary of the method: as §1
[25] = test system: Candida parapsilosis; assay: Antifungal activity against Candida parapsilosis AV 7675 by broth dilution method; type: functional; conditions: Lodderomyces parapsilosis; summary of the method: as §1

| SMILES | MIC [1] | MIC [2] | MIC [3] | MIC [4] | MIC [5] | MIC [6] | MIC [7] | MIC [8] | MIC [9] | MIC [10] | MIC [14] | MIC [15] | MIC [17] | MIC [18] | MIC [19] | MIC [20] | MIC [21] | MIC [22] | MIC [23] | MIC [24] | further results |
| --- | --- | --- | --- | --- | --- | --- | --- | --- | --- | --- | --- | --- | --- | --- | --- | --- | --- | --- | --- | --- | --- |
| CC(C)[C@H](N)c1nc2ccccc2n1Cc1cccc(F)c1 | 16 µg/mL (≈ 53.8 µM) | 16 µg/mL (≈ 53.8 µM) | 16 µg/mL (≈ 53.8 µM) | 16 µg/mL (≈ 53.8 µM) | 16 µg/mL (≈ 53.8 µM) | 8 µg/mL (≈ 26.9 µM) | 128 µg/mL (≈ 430 µM) | 16 µg/mL (≈ 53.8 µM) | 2 µg/mL (≈ 6.73 µM) | 16 µg/mL (≈ 53.8 µM) | 16 µg/mL (≈ 53.8 µM) | 4 µg/mL (≈ 13.5 µM) | 16 µg/mL (≈ 53.8 µM) | 32 µg/mL (≈ 108 µM) | 0.125 µg/mL (≈ 0.42 µM) | 64 µg/mL (≈ 215 µM) | 4 µg/mL (≈ 13.5 µM) | 0.125 µg/mL (≈ 0.42 µM) | 16 µg/mL (≈ 53.8 µM) | 16 µg/mL (≈ 53.8 µM) | Ratio CC50/IC50 [11]: 9.4; inhibition [12]: inactive; IC50 [13]: 2.2 µM; CC50 at 120 h [16]: 20.6 µM; MIC [25]: 128 µg/mL (≈ 430 µM) |
| OC(Cn1cncn1)(Cn1cncn1)c1ccc(F)cc1F [FLUCONAZOLE] | 0.25 µg/mL (≈ 0.816 µM) | 1 µg/mL (≈ 3.27 µM) | 1 µg/mL (≈ 3.27 µM) | 0.25 µg/mL (≈ 0.816 µM) | 2 µg/mL (≈ 6.53 µM) | 0.125 µg/mL (≈ 0.408 µM) | 128 µg/mL (≈ 418 µM) | 4 µg/mL (≈ 13.1 µM) | 128 µg/mL (≈ 418 µM) | 0.125 µg/mL (≈ 0.408 µM) | 0.5 µg/mL (≈ 1.63 µM) | 0.5 µg/mL (≈ 1.63 µM) | 0.25 µg/mL (≈ 0.816 µM) | 128 µg/mL (≈ 418 µM) | 0.125 µg/mL (≈ 0.408 µM) | 4 µg/mL (≈ 13.1 µM) | 0.5 µg/mL (≈ 1.63 µM) | 0.125 µg/mL (≈ 0.408 µM) | 8 µg/mL (≈ 26.1 µM) | 8 µg/mL (≈ 26.1 µM) | MIC [25]: 2 µg/mL (≈ 6.53 µM) |
| CC(C)[C@H](N)c1nc2ccccc2n1Cc1cccc(Cl)c1 | 0.5 µg/mL (≈ 1.59 µM) | 2 µg/mL (≈ 6.37 µM) | 16 µg/mL (≈ 51 µM) | 0.5 µg/mL (≈ 1.59 µM) | 2 µg/mL (≈ 6.37 µM) | 0.125 µg/mL (≈ 0.398 µM) | 16 µg/mL (≈ 51 µM) | 0.125 µg/mL (≈ 0.398 µM) | 16 µg/mL (≈ 51 µM) | 64 µg/mL (≈ 204 µM) | 16 µg/mL (≈ 51 µM) | 0.25 µg/mL (≈ 0.797 µM) | 1 µg/mL (≈ 3.19 µM) | 4 µg/mL (≈ 12.7 µM) | 0.125 µg/mL (≈ 0.398 µM) | 2 µg/mL (≈ 6.37 µM) | 0.25 µg/mL (≈ 0.797 µM) | 0.125 µg/mL (≈ 0.398 µM) | 16 µg/mL (≈ 51 µM) | 32 µg/mL (≈ 102 µM) | Ratio CC50/IC50 [11]: 130; IC50 [13]: 0.75 µM; CC50 at 120 h [16]: 97.5 µM; MIC [25]: 8 µg/mL (≈ 25.5 µM) |
| C[C@H](N)c1nc2ccccc2n1Cc1cccc(Cl)c1 | 4 µg/mL (≈ 14 µM) | 4 µg/mL (≈ 14 µM) | 16 µg/mL (≈ 56 µM) | 4 µg/mL (≈ 14 µM) | 4 µg/mL (≈ 14 µM) | 8 µg/mL (≈ 28 µM) | 128 µg/mL (≈ 448 µM) | 4 µg/mL (≈ 14 µM) | 16 µg/mL (≈ 56 µM) | 8 µg/mL (≈ 28 µM) | 0.5 µg/mL (≈ 1.75 µM) | 1 µg/mL (≈ 3.5 µM) | 8 µg/mL (≈ 28 µM) | 8 µg/mL (≈ 28 µM) | 0.125 µg/mL (≈ 0.437 µM) | 8 µg/mL (≈ 28 µM) | 8 µg/mL (≈ 28 µM) | 0.125 µg/mL (≈ 0.437 µM) | 16 µg/mL (≈ 56 µM) | 16 µg/mL (≈ 56 µM) | Ratio CC50/IC50 [11]: 2.5; inhibition [12]: inactive; IC50 [13]: 7.8 µM; CC50 at 120 h [16]: 19.3 µM; MIC [25]: 128 µg/mL (≈ 448 µM) |
| Cc1cccc(Cn2c([C@@H](N)C(C)C)nc3ccccc32)c1 | 1 µg/mL (≈ 3.41 µM) | 1 µg/mL (≈ 3.41 µM) | 32 µg/mL (≈ 109 µM) | 1 µg/mL (≈ 3.41 µM) | 16 µg/mL (≈ 54.5 µM) | 0.25 µg/mL (≈ 0.852 µM) | 128 µg/mL (≈ 436 µM) | 0.125 µg/mL (≈ 0.426 µM) | 32 µg/mL (≈ 109 µM) | 32 µg/mL (≈ 109 µM) | 32 µg/mL (≈ 109 µM) | 32 µg/mL (≈ 109 µM) | 2 µg/mL (≈ 6.82 µM) | 8 µg/mL (≈ 27.3 µM) | 0.125 µg/mL (≈ 0.426 µM) | 32 µg/mL (≈ 109 µM) | 16 µg/mL (≈ 54.5 µM) | 0.5 µg/mL (≈ 1.7 µM) | 32 µg/mL (≈ 109 µM) | 64 µg/mL (≈ 218 µM) | Ratio CC50/IC50 [11]: 3.2; inhibition [12]: inactive; IC50 [13]: 3.3 µM; CC50 at 120 h [16]: 10.6 µM; MIC [25]: 128 µg/mL (≈ 436 µM) |
| Cc1cccc(Cn2c([C@H](C)N)nc3ccccc32)c1 | 128 µg/mL (≈ 482 µM) | 128 µg/mL (≈ 482 µM) | 128 µg/mL (≈ 482 µM) | 128 µg/mL (≈ 482 µM) | 8 µg/mL (≈ 30.1 µM) | 64 µg/mL (≈ 241 µM) | 128 µg/mL (≈ 482 µM) | 64 µg/mL (≈ 241 µM) | 128 µg/mL (≈ 482 µM) | 128 µg/mL (≈ 482 µM) | 32 µg/mL (≈ 121 µM) | 128 µg/mL (≈ 482 µM) | 128 µg/mL (≈ 482 µM) | 128 µg/mL (≈ 482 µM) | 1 µg/mL (≈ 3.77 µM) | 64 µg/mL (≈ 241 µM) | 64 µg/mL (≈ 241 µM) | 64 µg/mL (≈ 241 µM) | 128 µg/mL (≈ 482 µM) | 128 µg/mL (≈ 482 µM) | inhibition [12]: inactive; MIC [25]: 128 µg/mL (≈ 482 µM) |
| CC(C)(N)c1nc2ccccc2n1Cc1ccc(Cl)cc1 | – | – | – | – | – | – | – | – | – | – | – | – | – | – | – | – | – | – | – | – | Ratio CC50/IC50 [11]: 10; inhibition [12]: inactive; IC50 [13]: 5 µM; CC50 at 120 h [16]: 50 µM |
